Data from PubChem BioAssay.
A number with no mark means an inactive call. Records with an inconclusive call do not appear. The source made the active and inactive calls.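 How the source made its calls, unless noted: active means growth inhibition above 25% in both replicates, a cutoff set 3 SD above the mean; inconclusive means above 25% in only one replicate; inactive means the rest.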

Legend:
[1] = OD615 S. cerevisiae growth inhibition, permissive medium, pilot counter-assay, permissive growth control for S. cerevisiae lifespan shortening project (AID 705); settings: OD615, 24 h, at 10 µM, hits give high values
Method in brief: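 Material: engineered DeaD yeast; compound dosing: one dose 10 µM, DMSO 0.25% final; measure: yeast growth inhibition indicated by reduced 24 h OD615; detection: OD615 turbidity read; incubation: cells pre-grown 4 h, then 24 h compound exposure, 30 °C humidified; medium: permissive synthetic complete medium with raffinose and galactose carbon sources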

[2] = Restrictive medium S. cerevisiae growth inhibition, OD615, pilot screen of yeast lifespan reduction project, restrictive growth control (AID 706;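 active means growth inhibition above a set limit, 3 SD over mean compound inhibition, in both replicates, cut at about 43% in these data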;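 further: modified DeaD lifespan yeast strain shifted to restrictive glucose medium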); settings: OD615, 48 h, at 10 µM, hits give high values
Method in brief: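 material = engineered S. cerevisiae DeaD strain | medium = glucose-based CSMM-D restrictive medium | times = 4 h pre-incubation, 48 h exposure at 30 °C | technique = OD615 absorbance reading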

[3] = viability gain of MRP-1-high H69AR cells under doxorubicin, pilot screen, MRP-1 activator project, CellTiter-Glo, duplicate (AID 807;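 active means viability increase at or above a cutoff of the median across tested compounds plus 3 SD, cut at about 8.5% in these data, passing the limit was not always enough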;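 further: compound pretreatment 18-22 h then 72 h combined with doxorubicin; 0% = doxorubicin alone and 100% = vehicle without doxorubicin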); settings: H69AR viability with doxorubicin, CellTiter-Glo luminescence; at 10 µM; hits give high values
[4] = growth suppression of beta-catenin knockout HCT116, pilot screen, human colon tumor cells (AID 823;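 active means cell viability at or below a set limit in both duplicate runs, the limit being the all-compound median minus 4 SD, cut at about 23% in these data, passing the limit was not always enough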;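 further: 0% = wells killed by 20 µM Hyamine and 100% = untreated DMSO cell wells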); settings: CellTiter-Glo, 60 h, at 10 µM, hits give low values
[5] = growth suppression of PTEN-deleted HCT116, pilot screen, cell-based, HCT116 clonal line, CellTiter-Glo (AID 824;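 active means viability at or below 27.92% in each of two runs, the all-compound median minus 4 SD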;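 further: 0% = 20 µM Hyamine control and 100% = vehicle cell control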); settings: 60 h, at 10 µM, hits give low values
[6] = inhibitors of the yeast RAM network, pilot screen, dse1pr::URA3 reporter, 5-FOA selection (AID 869;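 active means inhibition over a set limit, the all-compound mean plus 3 SD, in both replicate runs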;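 further: 0% = DMSO wells with no growth and 100% = 10 µM 1-NA-PP1 with full growth; RAM network block rescues cells from 5-FOA so hits raise OD615 growth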); settings: S. cerevisiae dse1pr::URA3 5-FOA growth, OD615, 2 d; at 10 µM; hits give high values; strain carries analog-sensitive mutant Cbk1 kinase
[7] = RAM signaling pathway blockade in yeast – S. cerevisiae, Pdr1DBD-CYC8 efflux-inhibited sensitized strain, primary screen (AID 1298;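 active means RAM network inhibition above 8.4% in each of two replicates, 3 SD over the compound average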;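 further: 0% = DMSO untreated cells without growth and 100% = 10 µM 1-NA-PP1 full growth; higher means more yeast growth rescued from 5-FOA killing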); settings: S. cerevisiae cbk1-as DSE1-URA3 strain, 5-FOA growth OD615, 2 d; at 50 µM; hits give high values

SMILES | growth inhibition [1] [%] | growth inhibition [2] [%] | viability increase [3] [%] | viability [4] | viability [5] | inhibition [6] [%] | RAM network inhibition [7] [%]
Cc1cccc(CCNC(=O)c2nnc(Cc3ccc(Cl)cc3)o2)c1 | -3.04 | 1.66 | 0.18 | 102% | 95.5% | 1.27 | 6.94
CCOC(=O)C1CCN(C(=O)C2c3ccccc3C(=O)N(C)C2c2ccc(OC)cc2)CC1 (configuration not stated) | -7.75 | -16.1 | -4.5 | 76.3% | 85.8% | 2.1 | 1.79
CCN(CC)C(=O)Cn1c(=O)n(-c2ccccc2)c(=O)n1CC(=O)N(CC)CC | -4.64 | 2.5 | -1.25 | 103% | 97.4% | 1.29 | 1.08
Cc1cc(C)nc(NS(=O)(=O)c2ccc(NC(=O)c3ccco3)cc2)n1 | -5.44 | -11.7 | -1.87 | 100% | 95.9% | 0.26 | 2.44
CCCCCn1c(CNC(C)=O)nc2ccccc21 | -11.1 | -13.2 | 0.03 | 93.5% | 97.7% | 0.54 | 7.59
COc1ccc(N2C(=O)C(CC(=O)O)S/C2=C\C(C)=O)cc1 (configuration not stated) | -7.45 | -2.82 | -0.23 | 98% | 99.4% | 0.95 | 3.43
O=C(c1cc(-c2ccc(Cl)c(Cl)c2)on1)N1CCCC1 | -5.55 | 0.315 | 4.2 | 111% | 102% | 1.99 | 1.27
Cc1ccc(-n2ncc3c(NCCCN4CCOCC4)ncnc32)c(C)c1 | -6.19 | 6.86 | -1.79 | 96.1% | 93.9% | 2.75 | 0.42
CCCCC(=O)Nc1ccc2c(c1)C(=O)NC2=O | -2.94 | -3.99 | 0.07 | 101% | 94.5% | 2.62 | 2.45
COc1ccccc1-c1c(C)nn2c(N3CCCCCC3)cc(C)nc12 | -5.18 | -3.49 | -7.77 | 6.78% (active) | 7.98% (active) | 1.42 | -0.76
CC(NC(=O)c1cccnc1)C(c1cccs1)N1CCN(C)CC1 (configuration not stated) | -4.91 | 5.15 | 0.3 | 98.2% | 95% | 0.955 | 4.79
CCOCCCNC(=O)CN1C(=O)CSc2ccccc21 | -18.9 | -6.29 | -0.22 | 101% | 98.9% | 1.49 | 2.6
COc1ccc(S(=O)(=O)N2CC(C)N(S(=O)(=O)c3ccc(OC)cc3)CC2C)cc1 (configuration not stated) | -4.74 | 0.035 | -2.77 | 93.2% | 102% | 1.73 | 5.94
COc1ccc(N2CCCCn3c2nc2c3c(=O)[nH]c(=O)n2C)cc1 | -18.4 | -15.6 | -2.97 | 90.3% | 90.9% | 1.88 | 2.42
C=CCSC1=N/C(=C\c2ccsc2)C(=O)S1 | 7.03 | 27.8 | -2.48 | 98.1% | 93% | 0.475 | 0.97
COC(=O)c1ccccc1NC(=O)CSc1nccn1C | -3.94 | 2.94 | -0.69 | 93.1% | 92.2% | 1.27 | 2.31
O=C(O)CSC1c2ccccc2C(=O)N1Cc1ccccc1 (configuration not stated) | -13.6 | -2.05 | 2.07 | 94.4% | 93.7% | 0.06 | 0.3
CN(C)S(=O)(=O)c1ccc(-c2ccccc2)cc1 | -6.75 | -4.33 | 0.02 | 91.9% | 90.6% | 0.455 | 8.77

SMILES | growth inhibition [1] [%] | growth inhibition [2] [%] | viability increase [3] [%] | viability [4] | viability [5] | inhibition [6] [%] | RAM network inhibition [7] [%]
COc1ccc(Cl)cc1S(=O)(=O)N1CCN(C)CC1 | 1.3 | -7.12 | -2.26 | 100% | 86.8% | 1.67 | 5.97
CC(=O)OCCn1c(=O)c2cc3c(=O)n(CCOC(C)=O)c(=O)c3cc2c1=O | -7.22 | -6.18 | -0.09 | 101% | 98.3% | 1.84 | 1.25
CNc1ccc(OC(F)F)cc1C(=O)c1ccccc1 | 12.9 | -4.32 | -2.34 | 89.8% | 92.9% | 0.685 | 2.22
O=C(NCCN1CCOCC1)c1ccc(CS(=O)(=O)c2ccc(Br)cc2)o1 | 0.315 | -7.27 | -1.79 | 99.5% | 97.6% | 1.31 | 3.72
COc1ccc(CN2CCCC2C(=O)Nc2ccc(OC)c(OC)c2)cc1OC (configuration not stated) | -5.96 | -5.92 | -2.8 | 102% | 97.3% | 0.71 | 0.26
CCN(CC)c1ccc(NC(=O)C2CC3CCC2C3)cc1 (configuration not stated) | -9.15 | -4.45 | 1.44 | 69.6% | 80.6% | 1.14 | 6.6
O=C1NC(c2ccco2)Nc2sc3c(c21)CCN(Cc1ccccc1)C3 (configuration not stated) | 4.68 | 17.8 | -3.01 | 103% | 94% | 1.84 | 3.69
O=C(OCn1nnc2ccccc2c1=O)c1cccs1 | -7.72 | 2.16 | -0.21 | 103% | 95.9% | 0.24 | 3.6
Brc1ccc(-c2nc(-c3ccccn3)no2)o1 | 0.205 | 13 | -4.55 | 73.8% | 67.5% | 2.41 | 2.05
Cc1ccc(NS(=O)(=O)c2ccc3c(c2)oc(=O)n3C)cc1F | -11 | -10.8 | 0.32 | 89.1% | 86.1% | 1.1 | 3.85
Cc1oc(-c2ccccc2F)nc1CS(=O)CC(=O)NCc1cccs1 (configuration not stated) | -2.83 | 26 | -2.27 | 99.7% | 93.4% | 1.64 | 8.65
CCOC(=O)c1c(C)c(-c2ccccc2)n(CC(=O)N2CCCC2)c1C | -8.25 | -12.4 | -3.38 | 87.6% | 92.3% | 1.31 | 2.73
O=C(CN1C2=NCCCN2c2ccccc21)c1cccs1 | 1.83 | -10.1 | -3.27 | 95.7% | 92.1% | 0.695 | 4.72
CC(C)C(=O)Nc1ccc(Nc2ccccc2)cc1 | -3.29 | -8.34 | 0.79 | 105% | 104% | 0.87 | 2.52
CCCCn1nc(NC(=O)c2cccs2)c2cc3ccccc3nc21 | -22.7 | -8.93 | 1.45 | 54.6% | 48.3% | 0.55 | 4.61
CCOC(=O)c1[nH]c2c(c1C)C(=O)CC(c1ccc(F)cc1)C2 (configuration not stated) | -5.83 | -18.5 | -4.6 | 16.7% (active) | 20.4% (active) | 0.11 | 1.42
O=C(c1ccc(N2CCCCS2(=O)=O)cc1)N1CCN(c2ccc(N3CCOCC3)nn2)CC1 | 3.18 | 14.7 | -0.03 | 105% | 106% | 0.09 | 1.25
CCc1c(C)nc2[nH]nc(-c3ccccc3)n2c1=O | -20.2 | -10.2 | 0.32 | 96.2% | 99.1% | 1.69 | 4.8
